# Laboratory results taken from ChEMBL document CHEMBL4138185, “Investigation of the Physical and Bioactive Properties of Bromo- and Iodo-Containing Sponge-Derived Compounds Possessing an Oxyphenylethanamine Core” (J Nat Prod, 2017).
# Calls of active or inactive are those of the source. The rule behind the calls is not given here.
# How the values were obtained:
# [1] = test system: Yersinia pseudotuberculosis; assay: Growth inhibition of wild-type Yersinia pseudotuberculosis at 60 uM measured at 1 hr interval for 15 hrs; type: organism-based; conditions: in vivo
# How it was run: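 Wild-type Y. pseudotuberculosis grown at room temperature in 2×YT with test agent at 60 μM, kanamycin at 50 μg/mL, or DMSO. Absorbance at 600 nm read every hour over 15 h as the growth measure.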
# [2] = test system: Yersinia pseudotuberculosis; assay: Inhibition of wild-type Yersinia pseudotuberculosis T3SS-mediated YopE secretion at 30 uM after 2 hrs under low calcium medium by SDS-PAGE analysis relative to control
# [3] = test system: Yersinia pseudotuberculosis; assay: Toxicity against wild-type Yersinia pseudotuberculosis at 60 uM measured after 15 hrs by MTT assay; type: organism-based; conditions: in vivo
# How it was run: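 Wild-type Y. pseudotuberculosis grown at room temperature in 2×YT with test agent at 60 μM, kanamycin at 50 μg/mL, or DMSO. MTT added after 15 h; absorbance at 570 nm used as the metabolic activity read-out.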
# [4] = test system: Pseudomonas aeruginosa PA103; assay: Inhibition of Pseudomonas aeruginosa PA103 T3SS-mediated ExoU secretion at 60 uM after 3 hrs under low calcium medium by SDS-PAGE analysis relative to control
# [5] = test system: Yersinia pseudotuberculosis; assay: Inhibition of wild-type Yersinia pseudotuberculosis T3SS-mediated YopE secretion at 120 uM after 2 hrs under low calcium medium by SDS-PAGE analysis relative to control
# [6] = test system: Yersinia pseudotuberculosis; assay: Inhibition of wild-type Yersinia pseudotuberculosis T3SS-mediated YopE secretion at 60 uM after 2 hrs under low calcium medium by SDS-PAGE analysis relative to control
# [7] = test system: Yersinia pseudotuberculosis; assay: Inhibition of wild-type Yersinia pseudotuberculosis T3SS-mediated YopE secretion at 71 uM after 2 hrs under low calcium medium by SDS-PAGE analysis relative to control
Structure (SMILES),growth inhibition (GI) [1],inhibition [2],Activity [3],inhibition [4],inhibition [5],inhibition [6],inhibition [7]
CCC(=O)N(C)CCc1cc(Br)c(OCCCNC(=O)Cc2ccc(O)cc2)c(I)c1,Non-Toxic,> 50%,Non-Toxic,inactive,–,–,–
CCC(=O)N(C)CCc1ccc(OCCCNC(=O)Cc2ccc(O)cc2)c(I)c1,Non-Toxic,–,Non-Toxic,inactive,> 50%,–,–
CCC(=O)N(C)CCc1ccc(OCCCNC(=O)Cc2ccc(O)cc2)c(Br)c1,Non-Toxic,–,Non-Toxic,inactive,–,> 50%,–
CCC(=O)N(C)CCc1cc(Br)c(OCCCNC(=O)Cc2ccc(O)cc2)c(Br)c1,Non-Toxic,–,Non-Toxic,inactive,> 50%,–,–
CCC(=O)N(C)CCc1ccc(OCCCN(C)C(=O)Cc2ccc(O)cc2)c(Br)c1,Non-Toxic,> 50%,Non-Toxic,inactive,–,–,–
COc1c(Br)cc(CC(O)C(=O)NCCc2ccc(O)c(Br)c2)cc1Br (centres undefined),Non-Toxic,> 50%,Non-Toxic,inactive,–,–,–
C/C=C(\C)[C@H](O)[C@H](C)/C=C(C)/C=C/C/C(C)=C/Cc1nc(OC)c(OC)c(O)c1C,–,–,–,–,–,–,> 50%
COc1c(Br)cc(CC(O)C(=O)NCCc2ccc(O)c(I)c2)cc1Br (centres undefined),Non-Toxic,–,Non-Toxic,inactive,–,> 50%,–
